SMILES strings stand for the structures. The source made the active and inactive calls. The calls are words filed in the database; no cut-off is given here.

The subject of series [1] is Mycobacterium tuberculosis. The series is described as follows: Antimycobacterial activity against Mycobacterium tuberculosis H37Rv infected in human THP-1 cells assessed as reduction in intracellular survival at 1 to 10 uM measured after 24 to 48 hrs. The class given is functional, organism-based. The following applies: dose 1-10 µM, time 24-48 hrs. The procedure, abridged:
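THP-1 monocytes were differentiated with 10 ng/mL PMA for 48 h and infected with Mtb H37Rv (MOI 10) for 2 h. Cells were washed and cultured without penicillin–streptomycin with compound at 1 and 10 μM for 24 and 48 h. Lysis was in 0.05% Triton X-100; serial dilutions were plated in quadruplicate on 7H10 OADC. CFU were counted after 3 weeks. Welch's ANOVA with Dunnett T3.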

Series [2] deals with T1, Serine/threonine-protein kinase PknG (Mycobacterium tuberculosis, UniProt P9WI73). As to the kind of experiment: Inhibition of full length Mycobacterium tuberculosis protein kinase G using His-tagged GarA as substrate in presence of [gamma32P] ATP measured after 12 to 24 hrs by radiometric kinase assay.
T1 sequence (P9WI73 whole entry): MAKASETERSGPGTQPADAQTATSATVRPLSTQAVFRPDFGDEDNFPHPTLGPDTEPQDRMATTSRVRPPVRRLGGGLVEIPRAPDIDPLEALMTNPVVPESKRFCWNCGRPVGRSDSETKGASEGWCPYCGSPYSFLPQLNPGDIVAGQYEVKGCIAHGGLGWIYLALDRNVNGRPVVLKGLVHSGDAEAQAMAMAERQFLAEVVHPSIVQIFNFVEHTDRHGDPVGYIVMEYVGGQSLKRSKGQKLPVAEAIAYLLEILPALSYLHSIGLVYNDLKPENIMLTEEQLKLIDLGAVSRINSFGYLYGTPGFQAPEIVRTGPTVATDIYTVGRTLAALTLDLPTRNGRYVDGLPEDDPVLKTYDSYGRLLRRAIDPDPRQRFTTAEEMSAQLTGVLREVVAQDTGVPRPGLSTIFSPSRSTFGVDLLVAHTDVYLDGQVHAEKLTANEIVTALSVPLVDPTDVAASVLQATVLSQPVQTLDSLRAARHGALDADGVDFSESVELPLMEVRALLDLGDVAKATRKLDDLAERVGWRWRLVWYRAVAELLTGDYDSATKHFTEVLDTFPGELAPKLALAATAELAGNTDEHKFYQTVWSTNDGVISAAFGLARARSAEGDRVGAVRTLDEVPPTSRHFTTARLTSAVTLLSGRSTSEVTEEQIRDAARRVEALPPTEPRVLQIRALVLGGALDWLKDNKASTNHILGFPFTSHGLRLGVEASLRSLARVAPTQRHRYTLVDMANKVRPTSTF
Series [3] has as its target T1, Serine/threonine-protein kinase PknG. The series is described as follows: Binding affinity to full length Mycobacterium tuberculosis protein kinase G expressed in Escherichia coli BL21 assessed as dissociation constant at 21 degreeC by fluorescence spectroscopy based.
Series [4] has as its system THP-1. As to the kind of experiment: Cytotoxicity against human THP1 cells assessed as reduction in cell viability at 1 to 10 uM measured for 3 to 48 hrs by trypan blue assay. The class given is toxicity, cell-based. To be noted: thp-1, 10 µM, dose lower 1 µM, time lower 3 hrs, dose upper 10 µM, time upper 48 hrs. The procedure, abridged: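 PMA-differentiated THP-1 macrophages were exposed to compound at 1 and 10 μM for 3, 5, 24 and 48 h. Viability was scored by trypan blue exclusion, in triplicate, as percent of untreated control cells.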

For series [5], the target named is Serine/threonine-protein kinase PknG (Mycobacterium tuberculosis) (UniProt P9WI73). The series is described as follows: Inhibition of full length Mycobacterium tuberculosis protein kinase G at 40 uM using GarA as substrate in presence of ATP relative to control. The procedure, abridged:
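End-point assay with full-length PknG 1 μM, GarA 25 μM and ATP 2 μM, in 25 mM Tris-HCl pH 7.4, 2 mM MnCl2 and 1–2% DMSO. Reactions ran 60 min at 37 °C, after which remaining ATP was read by Kinase-Glo Plus luminescence. Inhibition was referenced to no-compound (DMSO) and no-GarA controls. Duplicates.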

Sequence of Serine/threonine-protein kinase PknG (Mycobacterium tuberculosis) (P9WI73 whole entry): as above

Regarding `NC(=O)c1c(NC(=O)C2CC2)sc2c1CCCC2`, the result in series [1] was Active. Further, the IC50 in series [2] is 0.9 µM. On to `NC(=O)c1c(N)c(C(=O)c2ccc(Br)cc2)n2ccccc12`, for which the dissociation constant (Kd) in series [3] came to 1.3 µM.

Consider `NC(=O)c1c(N)c(C(=O)c2ccc(F)cc2)n2ccccc12`, for which, in series [1], the result was Active. Also, the Activity result in series [4] is recorded as “Non-Toxic”.

In the case of `CC(C)c1ccc(C(=O)c2c(N)c(C(N)=O)c3ccccn23)cc1`, in series [1], the result was Active. Moreover, the Activity result in series [4] was “Non-Toxic”. For the molecule `CCOc1ccc(C(=O)c2c(N)c(C(N)=O)c3ccccn23)cc1`, the Kd in series [3] was found to be 13 µM. Regarding `CS(=O)(=O)Nc1ccc(-c2cc(-c3ccccc3)cc(C(N)=O)c2N)cc1`, the inhibition in series [5] came out at 50%. Turning to `NC(=O)c1c(N)c(C(=O)c2ccccc2)n2ccccc12`, the Kd in series [3] is 1.8 µM.

As to `CCN1CCCC1CNC(=O)Nc1sc2c(c1C(N)=O)CCCC2` (configuration not stated), the result in series [1] was Active.

As for `NC(=O)c1c(NC(=O)NCC2CCCO2)sc2c1CCCC2` (configuration not stated), in series [1], the outcome was Active.

The values above are taken from ChEMBL document CHEMBL5143719, “Cosolvent Sites-Based Discovery of Mycobacterium Tuberculosis Protein Kinase G Inhibitors” (J Med Chem, 2022).
